Here are results for 48 variants from the RNAGym collection of RNA variant scans (doi:10.1002/anie.201605470).

B1: Osa-1-4 twister ribozyme (parent)
chain: CCGCCUAACACUGCCAAUGCCGGUCCCAAGCCCGGAUAAAAGUGGAGGGGGCGG

In this data set the parent is B1. The data set can be described thus: self-cleavage, relative activity (ratio to wild type); higher = more cleavage; co-transcriptional. The method in brief:
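For each read, cleavage status was taken from whether upstream sequence was present. The reads came from an Oryza sativa twister ribozyme of 54 nucleotides, whose DNA template was synthesised with 97 % wild-type base and 1 % of each other base at the 48 positions downstream of the cleavage site. The template was transcribed in vitro at 37 °C for 2 h with co-transcriptional self-cleavage, and the RNA was reverse-transcribed using a template-switching oligonucleotide, PCR-amplified and deep-sequenced. Relative activity is the fraction cleaved normalised to wild type.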
Take CCGCCUAACACUGCCAAUGCAGGUCCCAAGCCCAGAUAAAAGUGGAGGGGGCGG: the self-cleavage is 0.91.
The same measure for CCGCCUAACACUGCCAAUGCAGGUCCCAAGCCCCGAUAAAAGUGGAGGGGGCGG: 0.92; for CCGCCUAACACUGCCAAUGCAGGUCCCAAGCCCUGAUAAAAGUGGAGGGGGCGG: 1.05.
As to CCGCCUAACACUGCCAAUGCAGGUCCCAAGCCCGGAUAAAAGUGGAGGGGGAGG, the self-cleavage turned out to be 0.31.
The same measure for CCGCCUAACACUGCCAAUGCAGGUCCCAAGCCCGGAUAAAAGUGGAGGGGGUGG: 0.86; for CCGCCUAACACUGCCAAUGCAGGUCCCAAGCCCGGAUAAAAGUGGAGGGGGGGG: 0.54.
The same measure for CCGCCUAACACUGCCAAUGCAGGUCCCAAGCCCGAAUAAAAGUGGAGGGGGCGG: 0.87; for CCGCCUAACACUGCCAAUGCAGGUCCCAAGCCCGCAUAAAAGUGGAGGGGGCGG: 0.06.
The result for CCGCCUAACACUGCCAAUGCAGGUCCCAAGCCCGUAUAAAAGUGGAGGGGGCGG reads 0.44; that for CCGCCUAACACUGCCAAUGCAGGUCCCAACCCCGGAUAAAAGUGGAGGGGGCGG, 0.04; that for CCGCCUAACACUGCCAAUGCAGGUCCCAAACCCGGAUAAAAGUGGAGGGGGCGG, 0.03.
Regarding CCGCCUAACACUGCCAAUGCAGGUCCCAAUCCCGGAUAAAAGUGGAGGGGGCGG, the self-cleavage was 0.04.
The result for CCGCCUAACACUGCCAAUGCAGGACCCAAGCCCGGAUAAAAGUGGAGGGGGCGG reads 0.07; that for CCGCCUAACACUGCCAAUGCAGGGCCCAAGCCCGGAUAAAAGUGGAGGGGGCGG, 0.06; that for CCGCCUAACACUGCCAAUGCAGGCCCCAAGCCCGGAUAAAAGUGGAGGGGGCGG, 0.06.
With CCGCCUAACACUGCCAAUGCAGGUCCGAAGCCCGGAUAAAAGUGGAGGGGGCGG, the self-cleavage came out at 0.04.
The result for CCGCCUAACACUGCCAAUGCAGGUCCAAAGCCCGGAUAAAAGUGGAGGGGGCGG reads 0.08; that for CCGCCUAACACUGCCAAUGCAGGUCCUAAGCCCGGAUAAAAGUGGAGGGGGCGG, 0.08.
For the variant CCGCCUAACACUGCCAAUGCAGGUCCCAAGCCCGGAUAAAAGUGGAGGGGGCCG, the self-cleavage was 0.06.
Take CCGCCUAACACUGCCAAUGCAGGUCCCAAGCCCGGAUAAAAGUGGAGGGGGCUG: the self-cleavage was 0.11.
With CCGCCUAACACUGCCAAUGCAGGUCCCAAGCCCGGAUAAAAGUGGAGGGGGCAG, the self-cleavage was 0.19.
CCGCCUAACACUGCCAAUGCAGUUCCCAAGCCCGGAUAAAAGUGGAGGGGGCGG: the self-cleavage is 0.04.
The same measure for CCGCCUAACACUGCCAAUGCAGAUCCCAAGCCCGGAUAAAAGUGGAGGGGGCGG: 0.07; for CCGCCUAACACUGCCAAUGCAGCUCCCAAGCCCGGAUAAAAGUGGAGGGGGCGG: 0.03.
The result for CCGCCUAACACUGCCAAUGCAGGUCCCAAGCCCGGAUAAAAUUGGAGGGGGCGG reads 0.05.
The result for CCGCCUAACACUGCCAAUGCAGGUCCCAAGCCCGGAUAAAAAUGGAGGGGGCGG reads 0.1.
As to CCGCCUAACACUGCCAAUGCAGGUCCCAAGCCCGGAUAAAACUGGAGGGGGCGG, the self-cleavage stood at 0.07.
For the variant CCGCCUAACACUGCCAAUGCAGGUCCCAAGCCCGGAUAAAAGUGGAGGGGGCGG, the self-cleavage stood at 0.93.
CCGCCUAACACUGCCAAUGCAGGUCCCAAGCCCGGAUAAAAGUGUAGGGGGCGG: the self-cleavage is 0.05.
Turning to CCGCCUAACACUGCCAAUGCAGGUCCCAAGCCCGGAUAAAAGUGAAGGGGGCGG, the self-cleavage came to 0.05.
Consider CCGCCUAACACUGCCAAUGCAGGUCCCAAGCCCGGAUAAAAGUGCAGGGGGCGG, for which the self-cleavage came out at 0.05.
The same measure for CCGCCUAACACUGCCAAUGUCGGUCCCAAGCCCGGAUAAAAGGGGAGGGGGCGG: 0.68; for CCGCCUAACACUGCCAAUGUCGGUCCCAAGCCCGGAUAAAAGCGGAGGGGGCGG: 0.49; for CCGCCUAACACUGCCAAUGUCGGUCCCAAGCCCGGAUAAAAGAGGAGGGGGCGG: 0.84.
The result for CCGCCUAACACUGCCAAUGCAGGUCCCAAGCCGGGAUAAAAGUGGAGGGGGCGG reads 0.03; that for CCGCCUAACACUGCCAAUGCAGGUCCCAAGCCAGGAUAAAAGUGGAGGGGGCGG, 0.09.
The same measure for CCGCCUAACACUGCCAAUGCAGGUCCCAAGCCUGGAUAAAAGUGGAGGGGGCGG: 0.07; for CCGCCUAACACUGCCAAUGCAGGUCCCAAGCCCGGAUAAAAGUGGAAGGGGCGG: 0.07; for CCGCCUAACACUGCCAAUGCAGGUCCCAAGCCCGGAUAAAAGUGGAUGGGGCGG: 0.07.
Regarding CCGCCUAACACUGCCAAUGCAGGUCCCAAGCCCGGAUAAAAGUGGACGGGGCGG, the self-cleavage is 0.05.
The same measure for CCGCCUAACACUGCCAAUGCAGGUCCCAAGCGCGGAUAAAAGUGGAGGGGGCGG: 0.09; for CCGCCUAACACUGCCAAUGCAGGUCCCAAGCUCGGAUAAAAGUGGAGGGGGCGG: 0.07; for CCGCCUAACACUGCCAAUGCAGGUCCCAAGCACGGAUAAAAGUGGAGGGGGCGG: 0.08.
The same measure for CCGCCUAACACUGCCAAUGCAGGUCCCAAGCCCGGAUAAAAGUGGAGGGAGCGG: 0.85; for CCGCCUAACACUGCCAAUGCAGGUCCCAAGCCCGGAUAAAAGUGGAGGGUGCGG: 0.52; for CCGCCUAACACUGCCAAUGCAGGUCCCAAGCCCGGAUAAAAGUGGAGGGCGCGG: 0.24.
CCGCCUAACACUGCCAAUGCAAGUCCCAAGCCCGGAUAAAAGUGGAGGGGGCGG: the self-cleavage worked out at 0.11.
For CCGCCUAACACUGCCAAUGCACGUCCCAAGCCCGGAUAAAAGUGGAGGGGGCGG, the self-cleavage turned out to be 0.07.
